Source: PubChem BioAssay (several laboratories)
Rows were chosen to be rich in hits. Some 2.4% of all compounds tested hit in one or more screens of this group.
SENP1 FRET inh – human SENP1 catalytic domain inhibitors, primary screen, biochemical, FRET, uHTS; Sentrin-specific protease 1 (Homo sapiens), Q9P0U3; recombinant SENP1 catalytic domain, CyPet-SUMO1-YPet FRET cleavage; inhibition, % at 10 µM; 0.21% of 360,000 active;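 active = inhibition at least 30% at 10 µM, raw YFP signal under a set limit, fluorescence ratio 0.5 to 1.5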;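 also: 0% = enzyme with DMSO and 100% = no enzyme wells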
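Test system: recombinant human SENP1 catalytic domain, His6-tagged / Medium: pH 8 Tris buffer with EDTA, NaCl, BME, BSA, NP40, catalase / Also added: SUMO1 FRET substrate flanked by Cypet and Ypet, 25 nM / Times: 50 min reaction at room temperature / Signal: FRET, CFP and YFP emission / Control set: no-enzyme low control and enzyme-plus-DMSO high control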
DAGLB inhibitor – DAGLB lipase inhibitors, primary screen, biochemical, fluorescence, HTS | HEK293T DAGLB membrane lysate, EnzChek fluorogenic substrate | Diacylglycerol lipase-beta (Homo sapiens), Q8NCG7 | inhibition, % at 5.17 µM | 0.059% of 340,000 active | AID 504411, 2011; in the data active = inhibition above about 34%;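 also: 0% = enzyme with vehicle and 100% = wells lacking enzyme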
NRP1-CendR mod – modulators of CendR peptide binding to NRP-1, primary screen, biochemical, fluorescence polarization, uHTS; Neuropilin-1 (Homo sapiens), O14786; 0.85% of 360,000 active; inhibition, % at 25 µM; FAM-RPARPAR peptide binding to NRP-1;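 active = inhibition or corrected inhibition above about 18%, plus a signal ratio from 0.5 to 1.5, limit read from the data, passing the limit was not always enough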
Target sequence (O14786 whole entry, looked up): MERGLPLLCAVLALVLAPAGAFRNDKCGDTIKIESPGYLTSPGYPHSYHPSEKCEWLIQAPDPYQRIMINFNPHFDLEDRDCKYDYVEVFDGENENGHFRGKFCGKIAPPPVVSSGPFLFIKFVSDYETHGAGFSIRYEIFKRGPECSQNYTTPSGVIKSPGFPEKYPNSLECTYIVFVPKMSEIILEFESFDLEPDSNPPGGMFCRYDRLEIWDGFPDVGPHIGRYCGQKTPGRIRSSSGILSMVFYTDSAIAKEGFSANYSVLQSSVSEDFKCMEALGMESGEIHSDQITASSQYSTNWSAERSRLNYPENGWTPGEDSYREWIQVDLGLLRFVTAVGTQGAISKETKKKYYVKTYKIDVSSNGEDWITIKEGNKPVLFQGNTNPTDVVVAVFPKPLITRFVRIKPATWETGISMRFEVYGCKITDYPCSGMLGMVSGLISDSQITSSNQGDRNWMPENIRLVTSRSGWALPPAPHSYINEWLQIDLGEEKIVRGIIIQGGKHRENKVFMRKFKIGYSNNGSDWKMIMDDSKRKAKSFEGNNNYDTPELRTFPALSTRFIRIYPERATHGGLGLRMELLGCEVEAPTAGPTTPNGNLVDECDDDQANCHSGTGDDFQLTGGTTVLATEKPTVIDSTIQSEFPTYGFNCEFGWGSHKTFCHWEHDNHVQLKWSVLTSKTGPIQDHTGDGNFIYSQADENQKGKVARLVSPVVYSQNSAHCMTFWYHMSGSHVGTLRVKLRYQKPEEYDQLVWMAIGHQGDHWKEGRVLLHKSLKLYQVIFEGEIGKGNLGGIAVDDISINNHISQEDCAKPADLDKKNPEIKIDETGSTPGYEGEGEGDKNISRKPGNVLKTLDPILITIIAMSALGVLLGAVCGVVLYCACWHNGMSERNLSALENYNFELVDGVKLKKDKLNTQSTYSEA
beta cell repl – inducers of MIN6 beta-cell proliferation, primary screen, ATP luminescence, uHTS. MIN6 cells proliferation, ATPlite luminescence, 48 h; cells starved in 0.2% serum; 100% = growth in 10% serum. proliferation, % at 10 µM. 0.29% of 330,000 active;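 active = compounds whose signal lies at least 3.5 SD above the mean of all wells on their plate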;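 also: 0% = DMSO-treated cells in low-serum medium and 100% = 10% serum control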
Myeloid diff MLP – induction of myeloid progenitor differentiation, primary screen, cell-based, flow cytometry, MLPCN library. calls only at 10 µM. ER-HoxA9 myeloid progenitors, lysozyme-GFP differentiation. 1% of 360,000 active;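 active = normalized GFP-positive differentiation at or above the plate's own cutoff, the solvent-only control mean plus 3 SD; inconclusive = no clear call, values can overlap the other calls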;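 also: cells exposed to compound for four days before flow analysis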
MT1-MMP act inh – blockers of MT1-MMP proenzyme processing, primary screen, HT1080 RFP-PRO-GFP cells, GFP/RFP fluorescence; Matrix metalloproteinase-14 (Homo sapiens), P50281; GFP/RFP ratio fluorescence, overnight; percent of plate control window, DMSO zero; GFP/RFP ratio change, % at 20 µM; 0.061% of 360,000 active; AID 651647, 2012;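 active = GFP/RFP ratio change of at least 30% with cell ATP level not reduced by more than half and red fluorescence within 50% of control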
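Test system: HT1080 RFP-PRO-GFP cells; Benchmarks: DMSO and RFP-L50D-GFP cell wells; Timing: cells overnight before dosing, compound overnight, 37 °C, 5% CO2; Compound: one 20 µM compound dose with 1% DMSO; Read-out: GFP/RFP fluorescence ratio.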
Myeloid diff – inducers of myeloid progenitor differentiation, confirmation, cell-based, GFP/Mac1 flow cytometry, cherry pick 01. shares compounds with Myeloid diff MLP. ER-HoxA9 myeloid progenitors, GFP/Mac1 double-positive flow. calls only. 2% of 2,300 active;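 active = share of green or green-and-red cells above 9 and 9% in run 1 or 4 and 3% in run 2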
GFP autofluor – flagged as fluorescent in myeloid differentiation counter-screen; ER-HoxA9 myeloid progenitors, no estrogen, GFP autofluorescence flow cytometry; vehicle wells 0%, positive control 100%; AID 651707; shares compounds with Myeloid diff MLP; 7.4% of 2,300 active; fluorescence response, % (test concentration not listed);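 active = over 5% cells positive for green fluorescent reporter, or over 2% positive for both it and APC stain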;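 also: range taken on the double positive population between DMSO and positive control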
Active calls of the source: *; i = inactive; ? = inconclusive; / = not tested or not shown; + = active, no number.

SMILES | SENP1 FRET inh | DAGLB inhibitor | NRP1-CendR mod | beta cell repl | Myeloid diff MLP | MT1-MMP act inh | Myeloid diff | GFP autofluor
c1coc(CNC2C3CC4CC(C3)CC2C4)c1 (stereo unspecified) | 3.1 | -0.2 | -2.6 | 0.2 | i | -2.0 | i | 0.2
COc1cccc(NC(=S)N(CCN(C)C)C(C)c2ccncc2)c1 (stereo unspecified) | 2.2 | -1.5 | 11.4 | 0.8 | i | -1.2 | / | /
COC(=O)Cc1c(C)c2ccc(OC(=O)c3ccccc3)cc2oc1=O | -133.1 | 0.8 | -5.5 | -0.2 | i | 3.9 | i | 0.0
CCCc1c(NC(=O)Nc2ccc(F)cc2)cnn1-c1ccccc1 | -0.2 | -0.4 | 2.9 | -0.9 | + | 9.9 | i | 0.0
COc1ccc2c(c1)CCC(C)N2S(=O)(=O)c1ccc(C2CNC(=O)C2)cc1 (stereo unspecified) | -1.4 | -1.6 | -11.2 | -2.0 | / | 3.4 | i | 0.0
Cn1c(=O)c2c(nc(SCC(=O)N3c4ccccc4CCc4ccccc43)n2C)n(C)c1=O | 3.8 | 3.6 | 13.5 | / | + | -6.5 | i | 0.3
Cn1c(C(=O)N2CCCC(C(=O)NCc3cccs3)C2)cc2sccc21 (stereo unspecified) | 1.0 | 1.7 | -5.1 | 1.9 | + | 0.5 | i | 0.0
COc1ccc(-c2cc(C(F)(F)F)nc(SCCC(=O)Nc3cc(C)on3)n2)cc1 | 2.4 | -3.0 | 9.3 | 0.8 | i | -1.7 | / | /
Cc1cc(/C=C2/SC(=O)NC2=O)c(C)n1-c1ccc(N2CCOCC2)cc1 | -4.1 | 4.1 | 1.3 | 0.0 | i | 6.5 | / | /
O=C(Cc1ccccc1)NCC(=O)OCC(=O)c1ccc(OC(=O)c2ccccc2)cc1 | 2.6 | -1.4 | -3.5 | -0.6 | i | 5.3 | i | 0.4
Nc1nc(-c2ccc(F)cc2)cc(C(F)(F)F)n1 | 0.4 | -6.8 | -7.7 | -0.2 | i | 5.4 | i | 0.6
COCCNC(=O)c1c(N)n(CCC2=CCCCC2)c2nc3ccccc3nc12 | -22.2 | -1.0 | -9.1 | -1.5 | i | -46.3 | i | 0.0
Cc1ccc(N(Cc2cc3ccccc3[nH]c2=O)S(=O)(=O)c2ccccc2)cc1 | -0.9 | 0.1 | -5.6 | 0.0 | i | -0.1 | / | /
COc1cccc(NC(=O)CN(C)C(C)C(=O)NC(C)c2ccc(Cl)cc2Cl)c1 (stereo unspecified) | 0.8 | 2.3 | -3.8 | -2.4 | i | 1.6 | / | /
Cc1ccc(NS(=O)(=O)c2ccc(Cl)c(C(=O)Nc3ccccc3-c3nc4ccccc4[nH]3)c2)cc1C | 2.1 | -5.1 | -2.4 | 0.0 | i | -12.0 | i | 0.0
CCN(CC)S(=O)(=O)c1cccc(C(=O)Nc2ccc3c(c2)OCO3)c1 | 0.6 | 1.1 | -0.3 | 1.1 | i | / | i | 0.0
CC(=O)c1c(N2CCOCC2)[nH]c(-c2ccccc2)nc1=S | -2.9 | 3.5 | -2.9 | 0.0 | + | -6.7 | + | 0.3
COc1ccc(C2=C(N)c3ccccc3C2=O)cc1 | 2.8 | 6.6 | -2.1 | -2.5 | i | 3.9 | / | /
O=C(NC(c1ccc(F)cc1)c1ccc2ccccc2n1)C1CCN(Cc2ccc(Oc3ccccc3)cc2)CC1 (stereo unspecified) | -2.3 | / | -15.7 | / | i | 10.3 | / | /
CCOC(=O)c1c(NC(=O)CN2C(=O)NC3(CCC(C)CC3)C2=O)sc(C(=O)N(C)C)c1C (stereo unspecified) | -6.6 | 1.0 | 0.6 | -0.4 | i | -1.4 | / | /
CN(C(=O)c1cccc(NC(=O)Cc2ccc(NC(=O)C3CCN(C(=O)C4CC4)CC3)cc2)c1)C1CCCCC1 | 0.2 | 1.9 | 9.1 | / | i | -6.1 | i | 0.0
O=c1c(-c2ccccc2)nc2ccccc2n1C(CCc1ccccc1)c1nc2ccccc2[nH]1 (stereo unspecified) | -4.0 | / | 2.2 | / | i | -20.6 | / | /
Nc1ccc(C#Cc2ccc3c(=O)c4ccccc4oc3c2)cc1 | -24.6 | -7.8 | -7.9 | -3.9 | i | -7.2 | + | 0.0
CCCCc1nc(SCc2ccc([N+](=O)[O-])cc2)n[nH]1 | 0.4 | -3.1 | 2.8 | 2.0 | i | 0.0 | / | /
Cc1ccc(S(=O)(=O)N2C[C@H]3C(=O)C[C@@H](c4ccccc4)N(S(=O)(=O)c4ccc(C)cc4)[C@H]3C[C@H]2c2cccc(C)c2)cc1 | 1.3 | / | -9.2 | / | + | -6.9 | i | 0.3
SMILES | SENP1 FRET inh | DAGLB inhibitor | NRP1-CendR mod | beta cell repl | Myeloid diff MLP | MT1-MMP act inh | Myeloid diff | GFP autofluor
Cc1ccc(S(=O)(=O)CCC(=O)OCc2ccccc2F)cc1 | -0.6 | -4.8 | -3.5 | -1.8 | i | -3.6 | / | /
COc1ccc(C2C(C(=O)Nc3cccnc3)=C(C)Nc3nc(-c4cccs4)nn32)cc1 (stereo unspecified) | -0.5 | 2.6 | 4.0 | 0.3 | i | 6.7 | i | 0.9
CC(C)(C)NC(=O)Cn1nc(C(F)(F)F)c2c1CCCC2 | 2.5 | -1.8 | -2.7 | -0.6 | i | 0.5 | / | /
Cc1c([N+](=O)[O-])c(C(=O)NC2CCCCC2)nn1C | -0.8 | 0.7 | 5.6 | 2.2 | i | -1.0 | / | /
O=S(=O)(c1ccc(Br)cc1)N1CCCc2ccccc21 | -2.5 | -7.3 | 5.4 | -3.5 | i | 0.3 | / | /
NC(=O)Nc1ccc(Oc2c(F)c(F)c(F)c(F)c2F)cc1 | 1.5 | 5.1 | 39.7* | -2.0 | i | 0.7 | i | 0.2
CCn1c(SCC(=O)N2CCCc3ccccc32)nc2c(c1=O)SC(C)C2 (stereo unspecified) | 3.0 | 2.2 | 0.8 | 2.1 | i | -5.6 | / | /
COc1ccccc1NS(=O)(=O)c1cccc(C(=O)N2CCN(C(=O)c3ccco3)CC2)c1 | 1.5 | -1.2 | -11.0 | -1.8 | i | -2.5 | / | /
O=C(CCCN1C(=O)/C(=C/c2ccco2)SC1=S)Nc1cccc(C(=O)O)c1 | 4.1 | 5.6 | -122.2 | -2.0 | i | 9.6 | + | 0.0
CCCn1cc(CN2CCC(n3nccc3NC(=O)C(OC)c3ccccc3)CC2)c(C)n1 (stereo unspecified) | 0.0 | -2.7 | 0.1 | -2.6 | i | 1.3 | / | /
COC(=O)C1=NNC2(c3ccc(C)cc3)C(=O)N(c3ccc(C)cc3)C(=O)C12 (stereo unspecified) | 3.6 | -5.2 | 3.9 | -0.5 | i | 0.3 | / | /
CCN(CC)C(=O)CSc1nnc(SC(C)C(=O)NC2CC2)s1 (stereo unspecified) | 0.8 | 1.6 | 2.7 | -0.1 | i | -3.6 | i | 0.0
Cc1nnsc1C(=O)N1CCCC(Nc2ccc(C(C)C)cc2)C1 (stereo unspecified) | 0.1 | -4.8 | 15.8 | 0.1 | i | 2.3 | / | /
